Data on 13 molecules can be found in ChEMBL document CHEMBL4043142, “Discovery of new leads against Mycobacterium tuberculosis using scaffold hopping and shape based similarity” (Bioorg Med Chem, 2017).

Converted amounts (≈) assume the structure as drawn.

Series [1] deals with Mycobacterium tuberculosis. The series can be described thus: Antitubercular activity against Mycobacterium tuberculosis H37Rv ATCC 25618 after 6 days by resazurin dye based assay. It is filed as functional. The settings on record: H37Rv ATCC 25618, 144 h.
For another series, the system named is Vero. Put plainly: Cytotoxicity against African green monkey Vero cells after 72 hrs by MTT assay. The format is cell-based. The following applies: Chlorocebus sabaeus. A general note: Tetrazolium dyes change colour on reduction, which living cells bring about.
The subject of series [2] is HepG2. The series can be described thus: Cytotoxicity against human HepG2 cells after 48 hrs by CellTiter-Glo assay. The following applies: HepG2, 48 h. It is filed as cell-based.
Series [3] in a line: Half life in mouse microsomes. The format is ADME, Microsome.
Series [4] can be described thus: Protection index, ratio of IC50 for HepG2 cells to MIC for Mycobacterium tuberculosis H37Rv.
Series [5] is described as follows: Protection index, ratio of IC50 for African green monkey Vero cells to MIC for Mycobacterium tuberculosis H37Rv.
The subject of series [6] is Mycobacterium tuberculosis. Put plainly: Antitubercular activity against clinical isolates of Mycobacterium tuberculosis by broth microdilution assay. It is filed as functional. (In general: Dilution methods test growth across graded concentrations, often in twofold steps.)
Series [7] deals with Mycobacterium tuberculosis. The series can be described thus: Antitubercular activity against Mycobacterium tuberculosis H37Rv after 5 days by microplate alamar blue assay. It is filed as functional. The following applies: 120 h. In general terms: Alamar Blue is a resazurin reagent that responds to reducing activity.
Another series deals with Staphylococcus aureus. The series can be described thus: Antimicrobial activity against gram-positive Staphylococcus aureus ATCC 43300 at 32 ug/ml after 18 hrs. The settings on record: ATCC 43300, 18 h. The format is functional. The essentials:
(§1)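 Whole-cell growth inhibition screen at a single final concentration of 32 µg/mL, in duplicate on different plates, with 0.3% DMSO final. Bacteria grown overnight in cation-adjusted Mueller Hinton broth at 37°C, diluted 40-fold, and grown 1.5-3 h to mid-log. Wells seeded at 5×10^5 CFU/mL and incubated 18 h at 37°C without shaking. OD600 read; percent inhibition calculated against media-only and untreated-bacteria controls on the same plate. Colistin (Gram-negative) and vancomycin (Gram-positive) were the standards.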

The subject of a further series is Klebsiella pneumoniae. The series can be described thus: Antimicrobial activity against gram-negative Klebsiella pneumoniae ATCC 700603 at 32 ug/ml after 18 hrs. The format is functional. The following applies: ATCC 700603, 18 h. The essentials:
as §1

A further series concerns Candida albicans. The series can be described thus: Antifungal activity against Candida albicans ATCC 90028 at 32 ug/ml after 24 hrs. It is filed as functional. The settings on record: ATCC 90028, 24 h.
Series [8] deals with Mycobacterium tuberculosis. Put plainly: Antitubercular activity against Mycobacterium tuberculosis H37Rv at 50 ug/ml after 5 days by microplate alamar blue assay relative to control. It is filed as functional. The following applies: 120 h. The gist of the method:
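M. tuberculosis H37Rv tested by microplate alamar blue assay, reading the resazurin-to-resorufin colour change, at an initial 50 µg/ml. Rifampicin and isoniazid were the standards.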

The subject of the next series is Acinetobacter baumannii. Put plainly: Antimicrobial activity against gram-negative Acinetobacter baumannii ATCC 19606 at 32 ug/ml after 18 hrs. The format is functional. The following applies: ATCC 19606 = CIP 70.34 = JCM 6841, 18 h. The essentials: as §1
A further series has as its system Pseudomonas aeruginosa. The series can be described thus: Antimicrobial activity against gram-negative Pseudomonas aeruginosa ATCC 27853 at 32 ug/ml after 18 hrs. It is filed as functional. The following applies: ATCC 27853, 18 h. The gist of the method: as §1
The subject of another series is Cryptococcus neoformans. The series can be described thus: Antifungal activity against Cryptococcus neoformans var. grubii ATCC 208821 at 32 ug/ml after 24 hrs. The following applies: ATCC 208821, 24 h. The format is functional. The essentials: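 Single-concentration antifungal screen at a final 32 µg/mL, n=2 on different plates. Fungi grown 3 days on YPD agar at 30°C; suspension of 1-5×10^6 cells/mL made from five colonies, then diluted in YNB broth. Incubated 35°C for 24 h without shaking. C. albicans read at OD530. C. neoformans read as OD600-570 after resazurin (0.001% final) and a further 2 h at 35°C. Inhibition calculated against on-plate controls; fluconazole was the standard.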

Series [9] concerns HepG2. The series can be described thus: Cytotoxicity against human HepG2 cells after 24 hrs by MTT assay. The format is cell-based. The following applies: HepG2, 24 h. The essentials:
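HepG2 cells seeded at 25,000-50,000 per well and allowed to adhere about 24 h at 37°C in 5% CO2. Serial dilutions (300, 100, 50, 10, 1, 0.1 µM) added in triplicate and incubated 24 h. MTT added to 10% of the total volume for 2-4 h in the dark. Formazan dissolved in 100% DMSO, absorbance read at 570 nm, and IC50 calculated.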

Series [10] can be described thus: Cytotoxicity against African green monkey Vero cells after 72 hrs by sulforhodamine B assay. It is filed as cell-based. The settings on record: chlorocebus sabaeus.
A short description of series [11]: Drug metabolism in rat liver microsomes after 60 mins. The format is ADME, microsome. The settings on record: read-out: Drug metabolism. The essentials:
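Rat liver microsomes incubated with compound for 60 min. Stability followed as the peak area ratio of compound to internal standard. p-Nitrophenol conversion to p-nitrocatechol served as the positive control.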

The test system of another series is Liver. Put plainly: Drug level in rat liver microsomes treated with p-nitrophenol after 60 mins. The format is ADME, microsome. The following applies: 1 h. The essentials: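 p-Nitrophenol incubated 60 min with rat liver microsomes as the positive control; its conversion to p-nitrocatechol was measured.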

Take `COc1ccc(-c2cc(CN3CCSCC3)c(C)n2-c2ccc(F)cc2)cc1`: the MIC – broadly, the smallest concentration in the dilution series that meets the test's criterion for growth inhibition – in series [1] turned out to be 0.2 µM (≈ 0.0793 µg/mL). Also, the IC50 (usually the midpoint of a concentration-inhibition curve) is more than 302 µM in the series on Vero and more than 2420 µM with HepG2 [2]. For the same molecule, the half-life (in general, the time in which the quantity being followed falls by half) in series [3] is less than 5 min. Besides, the Ratio in series [4] and in series [5] was 127.5 - 1937.5 throughout.
Turning to `CSc1ccc(-c2cc(CN3CCSCC3)c(C)n2-c2ccc(F)cc2)cc1`, in series [1], it took 0.16 µM (≈ 0.066 µg/mL) to inhibit growth (MIC). For the same molecule, the IC50 turned out to be 15.2 µM in the series with Vero and 5.9 µM with HepG2 [2]. For the same molecule, the half-life in series [3] stood at 10 min. The Ratio in series [4] and in series [5] was 127.5 - 1937.5 throughout.
Take `Cc1c(CN2CCN(C)CC2)cc(-c2ccc(Cl)cc2)n1-c1ccc(Cl)cc1`: the figures for the MIC in [1] and in series [6] were 5 µM (≈ 2.07 µg/mL) and 1.5 µg/mL (≈ 3.62 µM), respectively. Also, it took 7.8 µM to reach half-maximal inhibition with HepG2 [2] (IC50). This molecule displayed a half-life in [3] of more than 30 min. Also, the Ratio in [4] and in [5] was 127.5 - 1937.5 throughout.
The molecule `Cc1ccc(-c2cc(CN3CCSCC3)c(C)n2-c2ccc(F)cc2)cc1` registered an MIC in series [1] of 0.16 µM (≈ 0.0609 µg/mL). In addition, the figures for the IC50 with Vero and in the series on HepG2 [2] were 179 µM and 24 µM, respectively. In addition, the half-life in series [3] worked out at 8.2 min. Further, the Ratio in series [4] and in series [5] was 127.5 - 1937.5 each time.
In series [7], `COc1ccc(-c2nc3ccccc3n2-c2ccc(Cl)cc2)c(OC)c1` showed an MIC95 of 48.3 µg/mL (≈ 132 µM). The inhibition (in general, the share of the control response that was lost under treatment) at 32 µg/mL in the series with Staphylococcus aureus lay in the range of 10.9 to 14.2%; in the series on Klebsiella pneumoniae it was 3.25 to 9.39%; in the series on Candida albicans, 2.68 to 3.53%. In [8], this molecule had an inhibition at 50 µg/mL of 95%.
`Cc1c(CN2CCOCC2)cc(-c2ccc(C(C)C)cc2)n1-c1ccc(F)cc1` yielded an MIC in series [1] of 0.12 µM (≈ 0.0471 µg/mL). Moreover, the IC50 was 50.1 µM with Vero and 15.3 µM in the series on HepG2 [2]. Further, the half-life in series [3] was more than 30 min.
As to `COc1ccc(-c2nc3ccccc3n2-c2ccc(C(C)C)cc2)cc1`, the MIC95 in series [7] is more than 50 µg/mL. Further, the inhibition at 32 µg/mL in the series on Staphylococcus aureus was 6.25 to 12.4%; in the series on Acinetobacter baumannii it was 23.8 to 36.1%; in the series on Pseudomonas aeruginosa it was 6.29 to 15.7%; in the series with Candida albicans, 13.1 to 14.2%; in the series on Cryptococcus neoformans, 7.06 to 11%. For the same molecule, testing at 50 µg/mL in [8] gave an inhibition of 68%.
Regarding `c1ccc(-c2nc3ccccn3c2CN2CCOCC2)cc1`, in series [7], the MIC95 was more than 50 µg/mL. For the same molecule, the inhibition at 32 µg/mL was 26.1 to 28.6% in the series with Staphylococcus aureus; 2.52 to 13.8% in the series on Klebsiella pneumoniae; 9.04 to 16.5% in the series with Pseudomonas aeruginosa; 0.3 to 6.38% in the series on Candida albicans; 2.71 to 3.04% with Cryptococcus neoformans. The molecule further registered an inhibition at 50 µg/mL in [8] of 95%.
Take `COc1ccc(-c2nc3ccccc3n2-c2ccc(Cl)cc2)cc1OC`: the MIC95 in [7] is 20.3 µg/mL (≈ 55.6 µM). For the same molecule, the inhibition at 32 µg/mL with Staphylococcus aureus was 1.03 to 9.81%; in the series on Acinetobacter baumannii, 39.9 to 42.6%; in the series with Candida albicans it was 7.63 to 8.23%; in the series on Cryptococcus neoformans it was 0.95 to 4.02%. Besides, in the series on HepG2 [9], the IC50 was 49.9 µM. Also, halving of growth in series [10] (GI50 at 72 h) required 8.2 µM. The metabolised at 1 h in [11] was found to be 5%. The inhibition at 50 µg/mL in series [8] is 95%.
As for `COc1ccc(-c2nc3ccccc3n2-c2ccc(Br)cc2)cc1`, the MIC95 in series [7] was more than 50 µg/mL. The inhibition at 32 µg/mL in the series with Staphylococcus aureus fell in the range of 12.3 to 15%; in the series with Acinetobacter baumannii, 1.56 to 58.1%; with Candida albicans, 9.75 to 11.7%. Also, the midpoint of inhibition with HepG2 [9], the IC50, lay at 113 µM. In addition, growth in [10] was halved (GI50 at 72 h) at 5 µM. In addition, the metabolised at 1 h in [11] came out at 2%. This molecule also registered an inhibition at 50 µg/mL in series [8] of 92%.
Regarding `COc1ccc(-c2nc3ccccc3n2-c2ccc(Cl)cc2)cc1`, the MIC95 in series [7] is 2.3 µg/mL (≈ 6.87 µM). In addition, the inhibition at 32 µg/mL with Pseudomonas aeruginosa is 1.34 to 9.75%; in the series on Candida albicans, 12.2 to 12.9%. In the series with HepG2 [9], this molecule yielded an IC50 of 203 µM. Further, in [10], the GI50 (usually the concentration giving 50% growth inhibition) at 72 h worked out at 29 µM. Further, in series [11], the metabolised at 1 h worked out at 0%. Testing at 50 µg/mL in [8] gave an inhibition of 95%.
In the case of `COc1cccc(-c2nc3ccccc3n2-c2ccc(Cl)cc2)c1`, in series [7], the MIC95 is more than 50 µg/mL. Moreover, the inhibition at 32 µg/mL lay within 49.4 to 50.8% with Acinetobacter baumannii, 2.25 to 13% with Pseudomonas aeruginosa, 4.73 to 28.1% in the series on Candida albicans and 6.16 to 19.6% in the series on Cryptococcus neoformans. For the same molecule, the inhibition at 50 µg/mL in series [8] came out at 67%.
Take `O=[N+]([O-])c1ccc(O)c(O)c1` [4-Nitrocatechol]: the Drug metabolism entry in the series on Liver was “Metabolite_Detected”.
